From article PMC8851455 (ACS Omega, 2022)
Read-outs that look alike come from different tables or passages of the source.

Columns and labels:
MCF-7 cells [1] = assay: MCF-7 cell proliferation assay; assay type: cell-based, human
How it was run: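 MCF-7 cells exposed to test compound or E2 at six concentrations from 10–12 to 10–7 M in EA-free medium. Proliferation read as MTT product absorbance at 570 nm. Three independent trials, each in triplicate. % RME2 = 100 × (OD test − OD VC)/(max OD E2 − OD VC). EC50 from curve fitting. EEF = EC50 of E2/EC50 of sample. One-way ANOVA with Dunnett's test versus E2 at each concentration.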

chicken embryo = assay: Chicken embryonic assay; assay type: in vivo; settings: egg injection, day 18
chicken fetal liver = assay: TBARs level; assay type: in vivo; settings: higher dose (0.5 mM: 450–500 μg/kg)
S. typhimurium TA98 = assay: Ames test, strain TA98; assay type: cell-based, Salmonella typhimurium
S. typhimurium TA100 = assay: Ames test, strain TA100; assay type: cell-based, Salmonella typhimurium
[2] = tested on: S. typhimurium tester strains (TA98, TA100, and TA102); assay: Ames test, overall over three strains; assay type: cell-based, Salmonella typhimurium; settings: 5 × 10^–5 to 50 pmol/plate, with or without S9
MCF-7 cells [3] = settings: at 0.001–1 μM when tested from 0.001 to 50 μM; cited from earlier work
S. typhimurium = settings: at 12.1 to 147.8 nmol/plate; cited from earlier work
[4] = higher dose (0.5 mM: 450–500 μg/kg; E2 0.1 mM: 91 μg/kg)
[5] = lower dose (0.05 mM: 45–50 μg/kg; E2 0.01 mM: 9.1 μg/kg)
[6] = TA100 +S9, 5 × 10^–2 pmol/plate
[7] = TA100 +S9, 5 × 10^–3 pmol/plate
[8] = TA100 +S9, 5 × 10^–4 pmol/plate
[9] = TA100 +S9, 5 × 10^–5 pmol/plate
[10] = TA100 -S9, 5 × 10^–2 pmol/plate
[11] = TA100 -S9, 5 × 10^–3 pmol/plate
[12] = TA100 -S9, 5 × 10^–4 pmol/plate
[13] = TA100 -S9, 5 × 10^–5 pmol/plate
[14] = TA102 +S9, 5 × 10^–2 pmol/plate
[15] = TA102 +S9, 5 × 10^–3 pmol/plate
[16] = TA102 +S9, 5 × 10^–4 pmol/plate
[17] = TA102 +S9, 5 × 10^–5 pmol/plate
[18] = TA102 -S9, 5 × 10^–3 pmol/plate
[19] = TA102 -S9, 5 × 10^–4 pmol/plate
[20] = TA102 -S9, 5 × 10^–5 pmol/plate

With `O=c1c(O)c(-c2ccc(O)c(O)c2)oc2cc(O)cc(O)c12` [quercetin] the “% RME2, no detectable EA” value (MCF-7 cells [1]; all test concentrations except 10^–11 M, VC + 3 SD = 18%) was under 18%, the “max % RME2” value (MCF-7 cells [1]; highest % RME2 (relative maximum % E2) in test range 10^–12–10^–7 M) was 22% and the “LSI (liver somatic index)” value (chicken embryo; [4]) was 1.85 ± 0.21%. The “REEW (ratio of embryo to egg weight)” value (chicken embryo; [4]) was 0.43 ± 0.057, the mortality rate (chicken embryo; [4]) was 12.5% and the “number of dead chicken embryo” value (chicken embryo; [4]) was 1. For the same molecule, the “weights: embryo” value (chicken embryo; [4]) was 24.06 ± 2.35 g, the “weights: heart” value (chicken embryo; [4]) was 0.21 ± 0.05 g and the “weights: liver” value (chicken embryo; [4]) was 0.44 ± 0.01 g. For the same molecule, the “LSI (liver somatic index)” value (chicken embryo; [5]) was 2.52 ± 0.34%, the “REEW (ratio of embryo to egg weight)” value (chicken embryo; [5]) was 0.41 ± 0.035 and the malformation rate (chicken embryo; [5]) was 0.0%. For the same molecule, the mortality rate (chicken embryo; [5]) was 25.0%, the “number of dead chicken embryo” value (chicken embryo; [5]) was 2 and the “number of malformation chicken embryo” value (chicken embryo; [5]) was 0. For the same molecule, the “weights: embryo” value (chicken embryo; [5]) was 22.11 ± 2.26 g, the “weights: heart” value (chicken embryo; [5]) was 0.20 ± 0.02 g and the “weights: liver” value (chicken embryo; [5]) was 0.56 ± 0.13 g. For the same molecule, the TBARs value (chicken fetal liver) was 62.48 nmol/g, the MI (S. typhimurium TA98; TA98 +S9, 0.5 pmol/plate) was 1.1 and the “number of revertants/plate (M ± SD)” value (S. typhimurium TA98; TA98 +S9, 0.5 pmol/plate) was 25 ± 13 revertants/plate. The MI (S. typhimurium TA98; TA98 +S9, 5 pmol/plate) was 0.8, the “number of revertants/plate (M ± SD)” value (S. typhimurium TA98; TA98 +S9, 5 pmol/plate) was 19 ± 10 revertants/plate and the MI (S. typhimurium TA98; TA98 +S9, 50 pmol/plate) was 0.8. The “number of revertants/plate (M ± SD)” value (S. typhimurium TA98; TA98 +S9, 50 pmol/plate) was 18 ± 13 revertants/plate, the MI (S. typhimurium TA98; TA98 +S9, 5 × 10^–2 pmol/plate) was 1.0 and the “number of revertants/plate (M ± SD)” value (S. typhimurium TA98; TA98 +S9, 5 × 10^–2 pmol/plate) was 23 ± 17 revertants/plate. For the same molecule, the MI (S. typhimurium TA98; TA98 +S9, 5 × 10^–3 pmol/plate) was 1.2, the “number of revertants/plate (M ± SD)” value (S. typhimurium TA98; TA98 +S9, 5 × 10^–3 pmol/plate) was 27 ± 16 revertants/plate and the MI (S. typhimurium TA98; TA98 +S9, 5 × 10^–4 pmol/plate) was 0.8. The “number of revertants/plate (M ± SD)” value (S. typhimurium TA98; TA98 +S9, 5 × 10^–4 pmol/plate) was 18 ± 13 revertants/plate, the MI (S. typhimurium TA98; TA98 +S9, 5 × 10^–5 pmol/plate) was 0.7 and the “number of revertants/plate (M ± SD)” value (S. typhimurium TA98; TA98 +S9, 5 × 10^–5 pmol/plate) was 17 ± 8 revertants/plate. The MI (S. typhimurium TA98; TA98 -S9, 0.5 pmol/plate) was 1.3, the “number of revertants/plate (M ± SD)” value (S. typhimurium TA98; TA98 -S9, 0.5 pmol/plate) was 28 ± 1 revertants/plate and the MI (S. typhimurium TA98; TA98 -S9, 5 pmol/plate) was 1.2. For the same molecule, the “number of revertants/plate (M ± SD)” value (S. typhimurium TA98; TA98 -S9, 5 pmol/plate) was 27 ± 11 revertants/plate, the MI (S. typhimurium TA98; TA98 -S9, 50 pmol/plate) was 1.3 and the “number of revertants/plate (M ± SD)” value (S. typhimurium TA98; TA98 -S9, 50 pmol/plate) was 30 ± 2 revertants/plate. For the same molecule, the MI (S. typhimurium TA98; TA98 -S9, 5 × 10^–2 pmol/plate) was 0.8, the “number of revertants/plate (M ± SD)” value (S. typhimurium TA98; TA98 -S9, 5 × 10^–2 pmol/plate) was 19 ± 6 revertants/plate and the MI (S. typhimurium TA98; TA98 -S9, 5 × 10^–3 pmol/plate) was 1.4. The “number of revertants/plate (M ± SD)” value (S. typhimurium TA98; TA98 -S9, 5 × 10^–3 pmol/plate) was 31 ± 6 revertants/plate, the MI (S. typhimurium TA98; TA98 -S9, 5 × 10^–4 pmol/plate) was 1.2 and the “number of revertants/plate (M ± SD)” value (S. typhimurium TA98; TA98 -S9, 5 × 10^–4 pmol/plate) was 27 ± 3 revertants/plate. The MI (S. typhimurium TA98; TA98 -S9, 5 × 10^–5 pmol/plate) was 1.1, the “number of revertants/plate (M ± SD)” value (S. typhimurium TA98; TA98 -S9, 5 × 10^–5 pmol/plate) was 25 ± 2 revertants/plate and the MI (S. typhimurium TA100; TA100 +S9, 0.5 pmol/plate) was 1.2. For the same molecule, the “number of revertants/plate (M ± SD)” value (S. typhimurium TA100; TA100 +S9, 0.5 pmol/plate) was 398 ± 8 revertants/plate, the MI (S. typhimurium TA100; TA100 +S9, 5 pmol/plate) was 1.2 and the “number of revertants/plate (M ± SD)” value (S. typhimurium TA100; TA100 +S9, 5 pmol/plate) was 386 ± 12 revertants/plate. The MI (S. typhimurium TA100; TA100 +S9, 50 pmol/plate) was 1.1, the “number of revertants/plate (M ± SD)” value (S. typhimurium TA100; TA100 +S9, 50 pmol/plate) was 369 ± 12 revertants/plate and the MI (S. typhimurium TA100; [6]) was 1.1. For the same molecule, the “number of revertants/plate (M ± SD)” value (S. typhimurium TA100; [6]) was 366 ± 14 revertants/plate, the MI (S. typhimurium TA100; [7]) was 1.1 and the “number of revertants/plate (M ± SD)” value (S. typhimurium TA100; [7]) was 367 ± 5 revertants/plate. For the same molecule, the MI (S. typhimurium TA100; [8]) was 1.1, the “number of revertants/plate (M ± SD)” value (S. typhimurium TA100; [8]) was 349 ± 8 revertants/plate and the MI (S. typhimurium TA100; [9]) was 1.1. The “number of revertants/plate (M ± SD)” value (S. typhimurium TA100; [9]) was 358 ± 14 revertants/plate, the MI (S. typhimurium TA100; TA100 -S9, 0.5 pmol/plate) was 1.0 and the “number of revertants/plate (M ± SD)” value (S. typhimurium TA100; TA100 -S9, 0.5 pmol/plate) was 105 ± 11 revertants/plate. The MI (S. typhimurium TA100; TA100 -S9, 5 pmol/plate) was 1.0, the “number of revertants/plate (M ± SD)” value (S. typhimurium TA100; TA100 -S9, 5 pmol/plate) was 104 ± 8 revertants/plate and the MI (S. typhimurium TA100; TA100 -S9, 50 pmol/plate) was 0.9. The “number of revertants/plate (M ± SD)” value (S. typhimurium TA100; TA100 -S9, 50 pmol/plate) was 88 ± 8 revertants/plate, the MI (S. typhimurium TA100; [10]) was 1.1 and the “number of revertants/plate (M ± SD)” value (S. typhimurium TA100; [10]) was 113 ± 6 revertants/plate. The MI (S. typhimurium TA100; [11]) was 1.0, the “number of revertants/plate (M ± SD)” value (S. typhimurium TA100; [11]) was 103 ± 7 revertants/plate and the MI (S. typhimurium TA100; [12]) was 1.0. For the same molecule, the “number of revertants/plate (M ± SD)” value (S. typhimurium TA100; [12]) was 98 ± 7 revertants/plate, the MI (S. typhimurium TA100; [13]) was 1.0 and the “number of revertants/plate (M ± SD)” value (S. typhimurium TA100; [13]) was 97 ± 4 revertants/plate. For the same molecule, the “Ames test outcome (signs of mutagenicity)” value [2] was “signs of mutagenicity”, the MI (S. typhimurium TA102; TA102 +S9, 0.5 pmol/plate) was 1.1 and the “number of revertants/plate (M ± SD)” value (S. typhimurium TA102; TA102 +S9, 0.5 pmol/plate) was 326 ± 19 revertants/plate. The MI (S. typhimurium TA102; TA102 +S9, 5 pmol/plate) was 0.9, the “number of revertants/plate (M ± SD)” value (S. typhimurium TA102; TA102 +S9, 5 pmol/plate) was 279 ± 21 revertants/plate and the MI (S. typhimurium TA102; TA102 +S9, 50 pmol/plate) was 1.0. The “number of revertants/plate (M ± SD)” value (S. typhimurium TA102; TA102 +S9, 50 pmol/plate) was 310 ± 31 revertants/plate, the MI (S. typhimurium TA102; [14]) was 1.1 and the “number of revertants/plate (M ± SD)” value (S. typhimurium TA102; [14]) was 337 ± 7 revertants/plate. For the same molecule, the MI (S. typhimurium TA102; [15]) was 1.2, the “number of revertants/plate (M ± SD)” value (S. typhimurium TA102; [15]) was 369 ± 13 revertants/plate and the MI (S. typhimurium TA102; [16]) was 1.0. The “number of revertants/plate (M ± SD)” value (S. typhimurium TA102; [16]) was 312 ± 16 revertants/plate, the MI (S. typhimurium TA102; [17]) was 0.9 and the “number of revertants/plate (M ± SD)” value (S. typhimurium TA102; [17]) was 291 ± 11 revertants/plate. For the same molecule, the MI (S. typhimurium TA102; TA102 -S9, 0.5 pmol/plate) was 1.0, the “number of revertants/plate (M ± SD)” value (S. typhimurium TA102; TA102 -S9, 0.5 pmol/plate) was 267 ± 23 revertants/plate and the MI (S. typhimurium TA102; TA102 -S9, 5 pmol/plate) was 1.2. For the same molecule, the “number of revertants/plate (M ± SD)” value (S. typhimurium TA102; TA102 -S9, 5 pmol/plate) was 312 ± 13 revertants/plate, the MI (S. typhimurium TA102; TA102 -S9, 50 pmol/plate) was 1.4 and the “number of revertants/plate (M ± SD)” value (S. typhimurium TA102; TA102 -S9, 50 pmol/plate) was 347 ± 10 revertants/plate. For the same molecule, the MI (S. typhimurium TA102; [18]) was 1.3, the “number of revertants/plate (M ± SD)” value (S. typhimurium TA102; [18]) was 325 ± 10 revertants/plate and the MI (S. typhimurium TA102; [19]) was 1.2. The “number of revertants/plate (M ± SD)” value (S. typhimurium TA102; [19]) was 301 ± 16 revertants/plate, the MI (S. typhimurium TA102; [20]) was 1.1 and the “number of revertants/plate (M ± SD)” value (S. typhimurium TA102; [20]) was 284 ± 15 revertants/plate. The “cell proliferation in the MCF-7 cells” value (MCF-7 cells [3]) was under 120% and the “mutagenicity in TA98, TA100, and TA102” value (S. typhimurium) was “showed mutagenicity”.
